Test results taken from ChEMBL document CHEMBL1155553, “Design and synthesis of alpha-ketoamides as cathepsin S inhibitors with potential applications against tumor invasion and angiogenesis” (J Med Chem, 2010).
Activity calls are given as the source filed them. The rule behind the calls is not given here.

How the values were obtained:
Cathepsin S [1] = biological target: T1, Cathepsin S (Homo sapiens, UniProt P25774); assay: Competitive inhibition of human recombinant cathepsin S expressed in Escherichia coli BL21 (DE3) after 15 mins by Lineweaver-Burke plot analysis
Target sequence in this assay (P25774 115-331 limits assumed): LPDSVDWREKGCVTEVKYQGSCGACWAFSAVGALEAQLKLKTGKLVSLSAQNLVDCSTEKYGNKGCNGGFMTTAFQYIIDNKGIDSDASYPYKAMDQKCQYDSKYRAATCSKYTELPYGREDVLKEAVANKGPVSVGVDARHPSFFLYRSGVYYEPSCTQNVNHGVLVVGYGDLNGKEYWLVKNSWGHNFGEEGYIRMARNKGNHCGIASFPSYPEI

[2] = biological target: Procathepsin L (Homo sapiens) (UniProt P07711); assay: Inhibition of cathepsin L assessed as proteolytic activity at 40 nM by fluorimetric assay; parameters: Activity: scale not given: the % may be the effect or the level left
Chain of Procathepsin L (Homo sapiens) (P07711 114-333 limits assumed): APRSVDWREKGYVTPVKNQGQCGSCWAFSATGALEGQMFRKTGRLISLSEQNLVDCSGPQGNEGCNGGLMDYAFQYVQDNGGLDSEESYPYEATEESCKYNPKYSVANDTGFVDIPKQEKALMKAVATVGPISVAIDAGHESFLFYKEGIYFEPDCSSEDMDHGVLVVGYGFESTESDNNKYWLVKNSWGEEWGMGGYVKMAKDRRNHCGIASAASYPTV

[3] = Antiinvasive activity in human CL1-5 cells assessed as cellular migration after 24 hrs by fluorescence assay relative to control; assay type: functional; parameters: concentration or dose not given beside the values
HUVEC [4] = assay: Cytotoxicity against HUVEC by MTT assay; assay type: cell-based; settings: Homo sapiens
How it was run: (§1)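 Overall cytotoxicity measured by MTT proliferation assay, compounds tested at concentrations up to 50 μM.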

[5] = Cytotoxicity against human CL1-5 cells by MTT assay; assay type: cell-based; how it was run: as §1
[6] = biological target: Cathepsin B (Homo sapiens) (UniProt P07858); assay: Inhibition of cathepsin B assessed as proteolytic activity at 40 nM by fluorimetric assay; parameters: Activity: scale not given: the % may be the effect or the level left
HUVEC [7] = assay: Antiinvasive activity in VEGF-stimulated HUVEC assessed as cellular migration after 24 hrs by fluorescence assay relative to control; assay type: functional, Homo sapiens; parameters: concentration or dose not given beside the values
Cathepsin S [8] = biological target: T1, Cathepsin S; assay: Inhibition of human recombinant cathepsin S expressed in Escherichia coli BL21 (DE3) after 10 mins by fluorescence assay
Target sequence in this assay (P25774 whole entry): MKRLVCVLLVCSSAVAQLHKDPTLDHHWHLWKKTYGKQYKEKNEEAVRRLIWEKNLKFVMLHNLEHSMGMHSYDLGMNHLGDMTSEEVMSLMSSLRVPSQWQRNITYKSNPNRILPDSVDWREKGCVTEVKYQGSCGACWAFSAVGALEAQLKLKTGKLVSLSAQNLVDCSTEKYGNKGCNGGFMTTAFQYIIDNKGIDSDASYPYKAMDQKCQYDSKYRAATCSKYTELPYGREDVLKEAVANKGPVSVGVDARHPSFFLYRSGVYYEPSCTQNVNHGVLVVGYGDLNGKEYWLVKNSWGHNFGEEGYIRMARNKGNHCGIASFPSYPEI

Cathepsin S [9] = biological target: T1, Cathepsin S; assay: Inhibition of cathepsin S-mediated cleavage of fibronectin by cell-based ECM degradation assay
Target sequence in this assay (P25774 115-331 limits assumed): as the sequence (P25774 115-331 limits assumed) above

[10] = Antiinvasive activity in human CL1-5 cells after 24 hrs by fluorescence assay; assay type: functional
How it was run: (§2)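 CL1-5 lung adenocarcinoma cells (2 × 10⁵ per well) treated with compound; control wells received DMSO (10 μL) in medium (2 mL). Cell traversal/invasion expressed as percent of DMSO control (set 100%); mean ± SD from hexaplicate experiments.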

[11] = Antiinvasive activity in human CL1-5 cells assessed as cellular invasion after 24 hrs by fluorescence assay; assay type: functional; how it was run: as §2
HUVEC [12] = assay: Antiangiogenic activity in VEGF-stimulated HUVEC assessed as inhibition of capillary tube formation after 16 hrs by photographic analysis; assay type: functional, Homo sapiens; parameters: scale not given: the % may be the effect or the level left
How it was run: (§3)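 HUVEC plated on Matrigel-coated wells, treated with α-ketoamide in presence of VEGF (20 ng/mL); after 16 h incubation cultures photographed and capillary tubes (branch points) counted under microscope at 100× magnification. Tube formation expressed relative to DMSO control; mean ± SD from three separate experiments.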

HUVEC [13] = assay: Antiangiogenic activity in VEGF-stimulated HUVEC assessed as capillary tube formation after 16 hrs by photographic analysis; assay type: functional, Homo sapiens; how it was run: as §3
[14] = Cytotoxicity against human CL1-5 cells assessed as maximal tolerated dose by MTT assay; assay type: cell-based; settings: read-out: MTD
How it was run: (§4)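 MTT proliferation read-out for overall cytotoxicity of the α-ketoamides. Compounds were tested at concentrations up to 50 μM. Both cell types express high levels of Cat S.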

[15] = Cytotoxicity against HUVEC assessed as maximal tolerated dose by MTT assay; assay type: cell-based; settings: human, read-out: MTD; how it was run: as §4

Row | SMILES | Activity [3] [%] | IC50 (HUVEC [4]) [µM] | IC50 [5] [µM] | Activity (HUVEC [7]) [%] | IC50 (Cathepsin S [8]) [µM] | also measured
1 | CCOC(=O)CNC(=O)C(=O)C(COCc1ccccc1)NC(=O)[C@H](CC1CCCCC1)NC(=O)N1CCOCC1 (some centres undefined) | 51 | > 50 | > 50 | 87 | 0.0044 | inhibition (Cathepsin S [1]): Active; Activity [2]: 3.2%; Activity [6]: 102%
2 | CCOC(=O)CNC(=O)C(=O)C(COCc1ccccc1)NC(=O)[C@H](CC1CCCCC1)NC(=O)C1=CC(=O)CC(C)(C)O1 (some centres undefined) | 98 | 37 | > 50 | 89 | 0.0043 | –
3 | CCOC(=O)CNC(=O)C(=O)C(COCc1ccccc1)NC(=O)[C@H](CC1CCCCC1)NC(=O)Cc1cccc2ccccc12 (some centres undefined) | 41 | – | – | 54 | 0.0057 | –
4 | CCOC(=O)CNC(=O)C(=O)C(COCc1ccccc1)NC(=O)[C@H](CC1CCCCC1)NC(=O)c1ccc(Cl)c(N)c1 (some centres undefined) | 68 | > 50 | > 50 | 46 | 0.0021 | –
5 | CCOC(=O)CNC(=O)C(=O)C(COCc1ccccc1)NC(=O)[C@H](CC1CCCCC1)NC(=O)C1(C)CC1 (some centres undefined) | 101 | 35 | > 50 | 95 | 0.0034 | –
6 | CCOC(=O)CNC(=O)C(=O)C(COCc1ccccc1)NC(=O)[C@H](CC1CCCCC1)NC(=O)c1cccc(C)c1[N+](=O)[O-] (some centres undefined) | 79 | – | – | 83 | 0.0056 | –
7 | CC(C)C[C@H](NC(=O)[C@H]1O[C@@H]1C(=O)O)C(=O)NCCCCN=C(N)N | – | – | – | – | – | inhibition [2]: -1.3%; inhibition [6]: 75%
8 | CCOC(=O)CNC(=O)C(=O)C(COCc1ccccc1)NC(=O)[C@H](CC1CCCCC1)NC(=O)CCC(=O)c1ccc2ccc3cccc4ccc1c2c34 (some centres undefined) | – | – | – | – | > 0.1 | –
9 | CCOC(=O)CNC(=O)C(=O)C(COCc1ccccc1)NC(=O)[C@H](CC1CCCCC1)NC(=O)c1ccc(C(=O)OC)c(N)c1 (some centres undefined) | 53 | > 50 | > 50 | 49 | 0.0058 | Activity [2]: 8%; inhibition (Cathepsin S [9]): Dose-dependent effect; Activity [10]: 67%; Activity [6]: 84%; Activity [11]: 33%; Activity (HUVEC [12]): 57%; Activity (HUVEC [13]): 43%
10 | CCOC(=O)CNC(=O)C(=O)C(COCc1ccccc1)NC(=O)[C@H](CC1CCCCC1)NC(=O)c1cccc(F)c1F (some centres undefined) | 115 | – | – | 107 | 0.0059 | –
11 | CCOC(=O)CNC(=O)C(=O)[C@H](COCc1ccccc1)NC(=O)[C@H](CC1CCCCC1)NC(=O)c1cc(Br)ccc1N | 52 | – | – | 69 | 0.0062 | –
12 | N#C[C@H](COCc1ccccc1)NC(=O)[C@H](CC1CCCCC1)NC(=O)N1CCOCC1 | 67 | > 50 | > 50 | 83 | – | Activity [2]: 44.8%; Activity [6]: 104%
13 | CCOC(=O)CNC(=O)C(=O)C(COCc1ccccc1)NC(=O)[C@H](CC1CCCCC1)NC(=O)c1cc(Br)ccc1NC(=O)OC(C)(C)C (some centres undefined) | 76 | – | – | 86 | 0.0238 | –
14 | CCOC(=O)CNC(=O)C(=O)C(COCc1ccccc1)NC(=O)[C@H](CC1CCCCC1)NC(=O)c1cc(SC)ccc1Cl (some centres undefined) | 65 | > 50 | 32 | – | 0.0036 | Activity [2]: 17.4%; Activity [6]: 92%
15 | CCOC(=O)CNC(=O)C(=O)C(COCc1ccccc1)NC(=O)[C@H](CC1CCCCC1)NC(=O)CC(c1ccccc1)(c1ccccc1)c1ccccc1 (some centres undefined) | – | – | > 50 | – | > 0.1 | –
16 | CCOC(=O)CNC(=O)C(=O)C(COCc1ccccc1)NC(=O)[C@H](CC1CCCCC1)NC(=O)c1cncc(C)n1 (some centres undefined) | 60 | – | – | 62 | 0.0061 | –
17 | CCOC(=O)CNC(=O)C(=O)C(COCc1ccccc1)NC(=O)[C@H](CC1CCCCC1)NC(=O)c1cc(Cl)ccc1[N+](=O)[O-] (some centres undefined) | 76 | > 50 | > 50 | 68 | 0.008 | –

Row | SMILES | Activity [3] [%] | IC50 (HUVEC [4]) [µM] | IC50 [5] [µM] | Activity (HUVEC [7]) [%] | IC50 (Cathepsin S [8]) [µM] | also measured
18 | CCOC(=O)CNC(=O)C(=O)C(COCc1ccccc1)NC(=O)[C@H](CC1CCCCC1)NC(=O)/C=C/c1cc(OC)ccc1OC (some centres undefined) | 81 | – | > 50 | 59 | 0.0038 | –
19 | CCOC(=O)CNC(=O)C(=O)C(COCc1ccccc1)NC(=O)[C@H](CC1CCCCC1)NC(=O)c1ccc(Br)o1 (some centres undefined) | 80 | – | – | 76 | 0.0023 | –
20 | CCOC(=O)CNC(=O)C(=O)C(COCc1ccccc1)NC(=O)[C@H](CC1CCCCC1)NC(=O)c1ccc(Cl)c(NC(=O)OC(C)(C)C)c1 (some centres undefined) | 50 | 48 | 42 | 48 | 0.0157 | –
21 | CCOC(=O)CNC(=O)C(=O)[C@H](COCc1ccccc1)NC(=O)[C@H](CC(C)C)NC(=O)c1cccc2c1C(=O)c1ccccc1-2 | 50 | 30 | 23 | 55 | 0.0088 | MNTC [14]: 10 µM; inhibition (Cathepsin S [9]): Dose-dependent effect; Activity [10]: 68%; Activity [11]: 32%; Activity (HUVEC [12]): 32%; MNTC [15]: 10 µM; Activity (HUVEC [13]): 88%
22 | CCOC(=O)CNC(=O)C(=O)C(COCc1ccccc1)NC(=O)[C@H](CC1CCCCC1)NC(=O)c1ccc(C)cc1 (some centres undefined) | 55 | – | – | 55 | 0.0062 | –
23 | CCOC(=O)CNC(=O)C(=O)C(COCc1ccccc1)NC(=O)[C@H](CC1CCCCC1)NC(=O)c1ccc([N+](=O)[O-])s1 (some centres undefined) | 64 | 48 | > 50 | 56 | 0.0103 | –
24 | CCOC(=O)CNC(=O)C(=O)C(COCc1ccccc1)NC(=O)[C@H](CC1CCCCC1)NC(=O)c1ccc(C(=O)OC)c(NC(=O)OC(C)(C)C)c1 (some centres undefined) | 51 | 47 | 36 | 82 | 0.0492 | Activity [2]: 8.7%; Activity [6]: 89%
25 | CCOC(=O)CNC(=O)C(=O)C(COCc1ccccc1)NC(=O)[C@H](CC1CCCCC1)NC(=O)Cc1cccs1 (some centres undefined) | 67 | 39 | > 50 | 59 | 0.0072 | –
26 | CCOC(=O)CNC(=O)C(=O)C(COCc1ccccc1)NC(=O)[C@H](CC1CCCCC1)NC(=O)c1cc(OC)ccc1[N+](=O)[O-] (some centres undefined) | 95 | 39 | > 50 | 98 | 0.0031 | –
27 | CCOC(=O)CNC(=O)C(=O)C(COCc1ccccc1)NC(=O)[C@H](CC1CCCCC1)NC(=O)c1ccc(OC(C)=O)cc1 (some centres undefined) | 69 | > 50 | > 50 | 27 | 0.002 | Activity [2]: 0.4%; Activity [6]: 91%
28 | CCOC(=O)CNC(=O)C(=O)[C@H](COCc1ccccc1)NC(=O)[C@H](CC1CCCCC1)NC(=O)C(=O)c1cccs1 | 56 | 36 | > 50 | 57 | 0.0066 | MNTC [14]: 10 µM; inhibition (Cathepsin S [9]): Dose-dependent effect; Activity [10]: 82%; Activity [11]: 18%; Activity (HUVEC [12]): 36%; MNTC [15]: 10 µM; Activity (HUVEC [13]): 64%
29 | CCOC(=O)CNC(=O)C(=O)C(COCc1ccccc1)NC(=O)[C@H](CC1CCCCC1)NC(=O)c1cccc([N+](=O)[O-])c1 (some centres undefined) | 67 | > 50 | > 50 | 39 | 0.0019 | Activity [2]: 2.9%; Activity [6]: 97%
30 | CCOC(=O)CNC(=O)C(=O)[C@H](COCc1ccccc1)NC(=O)[C@H](CC1CCCCC1)NC(=O)c1cc(F)ccc1F | 48 | – | – | 34 | 0.0115 | –
31 | CCOC(=O)CNC(=O)C(=O)C(COCc1ccccc1)NC(=O)[C@H](CC1CCCCC1)NC(=O)c1cc2ccccc2n1C (some centres undefined) | 69 | – | – | 55 | 0.0071 | –
32 | CCOC(=O)CNC(=O)C(=O)C(COCc1ccccc1)NC(=O)[C@H](CC1CCCCC1)NC(=O)c1cc(Cl)cc([N+](=O)[O-])c1 (some centres undefined) | 80 | > 50 | > 50 | 73 | 0.0228 | –
33 | CCCCCC1OC(=O)C(C(=O)N[C@@H](CC2CCCCC2)C(=O)NC(COCc2ccccc2)C(=O)C(=O)NCC(=O)OC)=CC1C (some centres undefined) | 119 | – | – | 99 | 0.0423 | –
